This passage reports EC50 results from BindingDB's records for doi:10.1016/j.bmcl.2019.05.046 (Peking University, 2019).

SMILES strings stand for the structures.

The target in this assay is Neuronal acetylcholine receptor subunit alpha-7 (Homo sapiens, UniProt P36544). Nature of the assay: Positive allosteric modulation activity at human alpha7 nAChR expressed in Xenopus laevis oocytes assessed as increase in acetylcholine-induced channel current by measuring acetylcholine EC50 at 10 uM at -90 mV holding potential preincubated for 2 mins followed by co-application with acetylcholine for 10 secs by two-electrode voltage clamp method (Rvb = 231.8 +/- 2 uM). The procedure, abridged:
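ACh concentration-response on α7-expressing Xenopus oocytes, run without compound or after 2 min preincubation with 10 μM compound. Peak currents were normalised to the current evoked by 100 μM ACh alone. Curves were fitted for Emax, ACh EC50 and Hill coefficient, n = 4 per point.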

Chain of Neuronal acetylcholine receptor subunit alpha-7 (P36544 whole entry): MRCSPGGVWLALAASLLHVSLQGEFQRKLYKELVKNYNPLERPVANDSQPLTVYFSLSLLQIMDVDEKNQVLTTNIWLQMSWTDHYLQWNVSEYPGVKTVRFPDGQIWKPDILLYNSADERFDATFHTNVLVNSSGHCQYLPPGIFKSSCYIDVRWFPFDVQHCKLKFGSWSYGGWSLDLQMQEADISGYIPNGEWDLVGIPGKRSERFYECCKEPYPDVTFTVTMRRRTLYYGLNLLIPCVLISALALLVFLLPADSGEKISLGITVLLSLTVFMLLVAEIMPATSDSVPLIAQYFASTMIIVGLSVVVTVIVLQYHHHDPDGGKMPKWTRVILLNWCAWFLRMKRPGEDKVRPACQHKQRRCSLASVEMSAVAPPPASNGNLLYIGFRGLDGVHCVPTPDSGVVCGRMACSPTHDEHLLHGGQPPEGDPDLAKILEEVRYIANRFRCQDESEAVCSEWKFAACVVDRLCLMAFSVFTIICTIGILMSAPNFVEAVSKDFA

Take `Cc1cc(-c2cnc(N)c(C(=O)Nc3c(C)cccc3Cl)c2)ccc1F`: the concentration for a half-maximal effect (EC50) was determined as 258 µM.
